High-throughput results as filed in PubChem BioAssay.
core dimer inh: blocks dimerization of HCV core protein; TR-FRET GST/Flag-core106 dimerization, 1536-well; inhibition, % at 5 µM; 300,000 compounds, 0.33% hits;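 active means inhibition above the mean of all tested compounds plus 3 SD, set per screening campaign, cut at about 45% in these data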
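Assay system: GST-tagged and Flag-tagged HCV core protein residues 1-106 / Times: compound-protein-antibody incubation 4 h at 22.5 °C / Signal: time-resolved FRET, ex 340 nm, em 617 and 671 nm / Evaluation: % inhibition based on acceptor/donor emission ratio / Benchmarks: wells lacking GST-core106 and wells with excess unlabelled core106 / Repeats: singlicate, one well per compound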
HSF1 activator: increases HSF-1 driven luciferase reporter signal. NIH3T3-HGL HSF-1 luciferase reporter, MG132, 8 h; 100% = twice DMSO control signal. activation, % at 9 µM. 300,000 compounds, 1.7% hits. AID 504408;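 active means mean replicate activation of at least 50% with a set share of replicates each reaching 50%; inconclusive means only one of those two conditions met; inactive means mean below 50% and too few replicates reaching it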;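 further: 0% = median of the neutral control wells and 100% = twice that signal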
PHOSPHO1 block: inhibitors of human PHOSPHO1 phosphatase; Q8TCT1; recombinant PHOSPHO1, absorbance phosphatase assay; inhibition, % at 13.3 µM; 290,000 compounds, 1.1% hits; AID 1565; in the data active means inhibition above about 60%
Target sequence (Q8TCT1 whole entry, looked up): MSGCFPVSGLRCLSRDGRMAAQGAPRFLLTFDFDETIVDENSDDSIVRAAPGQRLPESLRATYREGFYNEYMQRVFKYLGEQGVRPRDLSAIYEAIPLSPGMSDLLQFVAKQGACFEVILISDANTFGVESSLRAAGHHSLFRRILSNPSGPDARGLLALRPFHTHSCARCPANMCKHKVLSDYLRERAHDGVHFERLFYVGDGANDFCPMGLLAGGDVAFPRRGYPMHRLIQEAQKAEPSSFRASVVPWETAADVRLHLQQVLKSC
HSF1 inhib: HSF1 inhibition; activity change, negative = inhibition, % at 7.5 µM (by protocol); NIH3T3-HGL HSE-luciferase, MG132-induced, luminescence 8 h; active compounds read low; 300,000 compounds, 0.77% hits;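 active means more than half of replicate wells show activity change below -50%, luminescence cut by over half; inconclusive means some wells, but at most half, below -50%; inactive means no replicate well below -50%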;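 further: luciferase reports HSF-1 transcriptional activity via heat shock element; 0% = median of DMSO wells and -100% = zero luminescence signal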
AI-2 QS modul: modulates the Vibrio harveyi AI-2 quorum sensing system; Vibrio harveyi JMH597 AI-2 luminescence/OD600 ratio, 9 h; active compounds read low; strain lacks LuxN and CqsS sensors; 0 = neutral-control median; activity change, % at 7.5 µM; 300,000 compounds, 0.4% hits; in the data active means activity change below about -75%, passing the limit was not always enough; inconclusive means no clear call, values can overlap the other calls;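 further: luminescence divided by OD600 gain over 9 h not by final OD600 alone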
ALR H2O2 inh: human ALR oxidase inhibition via reduced H2O2; purified ALR, DTT oxidation, H2O2 HRP-luminol luminescence; inhibition, % (concentration not given with the values); P55789; 290,000 compounds, 3.8% hits;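 active means mean replicate inhibition above about 79%, with every replicate also reaching it, limit read from the data; inconclusive means only one of the two criteria met; inactive means mean below limit and not every replicate reaching it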
Target sequence (P55789 whole entry, looked up): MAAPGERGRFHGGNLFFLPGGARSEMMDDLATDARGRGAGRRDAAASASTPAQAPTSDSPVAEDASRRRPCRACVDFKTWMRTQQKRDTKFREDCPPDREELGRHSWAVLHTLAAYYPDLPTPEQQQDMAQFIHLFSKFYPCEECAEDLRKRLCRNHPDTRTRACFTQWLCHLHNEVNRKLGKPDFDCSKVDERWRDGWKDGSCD
* hit, by the source's call; ? = inconclusive; nt = no result given. Compounds with a hit are over-represented: about 6.8% of the library has one in this group of screens.

SMILES	core dimer inh	HSF1 activator	PHOSPHO1 block	HSF1 inhib	AI-2 QS modul	ALR H2O2 inh
COc1ccc(NS(=O)(=O)c2ccc3nc(COc4ccc5ccccc5c4)[nH]c3c2)cc1	14.0	-84.4	6.0	-81.0*	4.1	nt
O=C(Sc1cccc2cccnc12)c1ccc(F)cc1	nt	nt	-85.7	nt	nt	nt
Cc1cc(Oc2ncccc2[N+](=O)[O-])c2cc(Cl)ccc2n1	0.3	-1.7	-3.1	-2.3	27.3	97.2*
COc1ccc2nc(-c3ccc(N)cc3)[nH]c2c1	-11.1	-2.5	-19.8	-1.6	18.7	99.2*
CCc1nc(N)c(C#N)c(-c2ccccc2OC)c1C	-9.3	-3.7	-11.8	-1.2	12.9	-2.0
CCCNC(=O)c1noc2c1CCc1cc(OC)ccc1-2	-3.6	66.7*	-4.6	17.6	13.2	-12.9
CCN(CC)C(=O)c1cc(-c2ccc3c(c2)OCO3)on1	-1.4	18.7	37.3	4.2	-12.1	-4.5
Cc1ccc(S(=O)(=O)/N=C2/NC(=O)/C(=C\c3cc(Br)cc(Br)c3O)S2)cc1	nt	nt	2.8	nt	-54.1	98.5*
CCOC(=O)N1CCC(NC(=O)c2ccc3c(c2)N(Cc2ccc(F)cc2)CCS3)CC1	11.4	-1.2	14.1	-0.7	3.2	36.3
CCCOc1ccc(NC(=O)C2CC(=O)N3CCCN=C3S2)cc1 (configuration not stated)	7.3	11.9	3.7	6.0	14.8	-5.4
COCc1cc(C)nc(SCc2ccccc2)c1C#N	-3.1	4.3	3.1	-5.3	2.8	1.2
CC(C)(C)NC(=O)CN(C(=O)CCN1CCCc2ccccc21)C(C)(C)C	-1.7	-18.2	11.3	1.0	20.7	94.5*
CCCc1cc2c(=O)c(-c3ccc4c(c3)OCCO4)coc2cc1OC(=O)c1ccco1	-7.7	64.5*	38.2	32.5	1.0	-11.6
CC(C)Oc1ccc(S(=O)(=O)N2CCCCC2)cc1NC(=O)C1CCC1	4.9	-10.4	nt	-1.1	-6.8	-19.7
Cc1ccc(-n2nc3c(=O)n(CCCC(=O)NCc4ccc(F)cc4)nc(C)c3c2C)cc1	3.6	10.9	37.5	5.2	12.9	-1.6
COC(=O)CNC(=S)NC(=O)c1ccc(C(C)(C)C)cc1	1.1	4.7	39.4	2.1	-32.3	nt
O=C(CSc1nnc(CNc2ccc(F)cc2)n1Cc1ccco1)NC1CC1	-2.6	-13.5	58.6	2.9	32.2	5.4
Cc1c(NC(=O)C(C)OC(=O)C23CC4CC(CC(Br)(C4)C2)C3)c(=O)n(-c2ccccc2)n1C (configuration not stated)	2.5	-14.0	8.8	-0.7	0.6	-34.6
Cc1ccc(-c2nnc(SCc3ccc(C#N)cc3)n2Cc2ccco2)cc1	11.8	27.0	100.4*	15.7	-14.9	0.3
O=C(CCCc1nc2ccccc2s1)NCc1cccnc1	-4.2	19.6	1.8	-3.7	-16.5	18.8
CCOc1nc(OCC)c2cnn(C)c2n1	-10.0	-0.5	5.2	-10.2	-4.7	-4.4
Cc1ccc(C(=O)/C=C/c2ccco2)c(O)c1	-3.3	21.1	-1.0	-0.8	16.3	98.5*
COc1ccc(CNC(=S)Nc2ccc(Br)cc2)cc1	9.9	28.3	nt	7.4	-46.1	0.7
Cc1ccc(OCC(=O)NCCN2CCOCC2)cc1C	-4.3	-17.0	15.0	-2.8	33.8	86.9*
CCc1c(C)sc(NC(=O)c2cc(C)on2)c1C#N	0.5	6.7	24.2	7.2	-2.5	84.9*
SMILES	core dimer inh	HSF1 activator	PHOSPHO1 block	HSF1 inhib	AI-2 QS modul	ALR H2O2 inh
CCc1nc(SCC(=O)N2CCCC2)c2ccccc2n1	-10.3	-5.3	6.4	-3.6	23.8	91.8*
COc1cc(NC(=O)CN(C)S(=O)(=O)c2ccc(-c3ccc(=O)[nH]n3)s2)cc(OC)c1	22.0	-92.8	7.2	-90.7*	24.6	-5.8
CCc1cccc(CC)c1NC(=O)CSc1nc2ccc(N3C(=O)C4C(C3=O)[C@H]3C=C[C@@H]4C3)cc2s1 (some centres not stated)	2.8	0.2	-7.1	-4.8	35.2	-16.4
S=C(c1ccc(N2CCCC2)cc1)N1CCCCC1	-0.8	nt	14.4	nt	nt	98.6*
N#Cc1c(-c2ccco2)nc(SCC(=O)Nc2cccc(Cl)c2)[nH]c1=O	10.8	12.7	28.8	0.1	12.4	98.6*
Cc1ccc2cc(/C=N/Nc3nc4ccccc4[nH]3)c(Cl)nc2c1	nt	19.3	7.0	16.7	15.2	nt
CC(C)CC(OC(=O)c1cccs1)C(=O)NCc1ccco1 (configuration not stated)	49.0*	0.2	41.6	-3.9	38.7	44.8
Cc1ccc(N(CC(=O)NCCc2ccc(F)cc2)S(=O)(=O)c2ccc(Cl)c([N+](=O)[O-])c2)c(C)c1	6.3	89.4*	6.0	84.9	26.6	-6.5
O=C(c1ccco1)N1CCN=C1SCc1c(F)cccc1Cl	2.3	9.6	15.5	-3.8	-1.0	8.7
CCN(CCCNC(=O)c1[nH]c(C)c(C(C)=O)c1C)c1cccc(C)c1	1.4	19.7	2.3	12.6	8.6	98.6*
CCOc1cc(/C=C/C(=O)c2ccc3c(c2)OCCO3)ccc1OCC(=O)N(C)C	2.5	67.6*	32.3	53.0	13.8	nt
Oc1c(Cl)cc(Cl)cc1C=Nc1ccccc1N1CCCC1	14.0	10.5	-20.0	2.6	7.3	98.1*
CCOc1ccc(C(C)NC(=O)c2cc(=O)[nH]c3ccccc23)cc1OCC (configuration not stated)	3.0	-2.1	35.1	-7.1	23.8	0.0
CC(C)(C)c1ccc(C(=O)CCCSC2=C(C#N)C(c3ccco3)C3=C(CCCC3=O)N2)cc1 (configuration not stated)	10.4	nt	71.1*	nt	nt	3.4
CCCCCC(=O)Nc1nc(C)c(-c2csc(Nc3cc(OC)ccc3OC)n2)s1	4.0	-3.9	50.0	-1.6	24.6	-20.9
O=C(c1ccc([N+](=O)[O-])cc1)N1CCN(c2ncc(Br)cn2)CC1	-0.4	-82.2	19.5	-75.8*	19.1	2.6
Cc1ccccc1CSc1nccn1-c1ccccc1	-19.6	2.0	-117.6	-4.8	0.8	98.6*
COc1ccc(S(=O)(=O)N2CCOCC2)cc1NC(=O)CN1C(=O)NC2(CCCC2)C1=O	nt	nt	nt	nt	nt	-5.4
O=C(NCC1CCCO1)c1ccc2c(c1)N(Cc1ccc(F)cc1)CCS2 (configuration not stated)	-0.8	14.2	18.4	14.5	nt	98.6*
COc1ccc(C(=O)NCC(=O)N/N=C/c2ccc(C)o2)cc1OC	-4.9	0.8	38.3	2.3	7.3	-7.5
Cc1nc(C)c(-c2csc(Nc3ccccn3)n2)s1	-10.2	43.0	26.5	23.6	-21.0	36.4
O=C(CSc1cccc[n+]1[O-])c1cc2ccccc2o1	-1.1	192.1*	79.4*	149.5	37.0	93.6*
O=C(CN1C(=O)CC(c2ccccc2)=Nc2ccccc21)NCc1ccccc1	1.3	9.4	-8.3	-2.6	4.5	0.2
Oc1c(C(c2ccccn2)N2CCCCC2)cc(Cl)c2cccnc12 (configuration not stated)	-1.9	11.6	-9.7	-4.5	?	82.8*
COCCN(C(=O)CSc1nnc(-c2ccccc2OC)o1)c1c(N)n(CC(C)C)c(=O)[nH]c1=O	-2.7	32.6	nt	10.4	13.3	-3.9
N#CCC(=O)Nc1ccc(C(=O)OCC(=O)NC(=O)NCc2ccco2)cc1	nt	nt	nt	nt	nt	97.9*
COc1ccc(CCNC(=O)c2ccc(-c3cccc([N+](=O)[O-])c3)o2)cc1OC	5.4	-0.7	30.5	2.4	15.3	-10.8
